In brackets after ≈: the same amount, converted by molar mass. Activity calls are given as the source filed them. The calls are words filed in the database; no cut-off is given here.
Tests used:
[1] = tested on: Mycobacterium tuberculosis; test: Antimycobacterial activity against Mycobacterium tuberculosis H37Rv after 7 days; type: functional; conditions: 168 h
In short: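 HT-SPOTi agar growth inhibition in 96-well format. Serially diluted DMSO solutions were mixed into Middlebrook 7H10 agar (kept at 55 °C) with 0.05% glycerol and 10% OADC. Controls were DMSO-only wells and isoniazid. Each well received 2×10³ CFU of culture (pre-grown rolling at 2 rpm or standing, 37 °C). Plates ran 7 days at 37 °C. MIC = lowest concentration with no visible growth.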

[2] = Cytotoxicity against mouse RAW264.7 cells; type: cell-based
In short: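 RAW264.7 mouse macrophages assessed by resazurin viability assay. GIC50 interpolated at 50% viability versus control.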

[3] = Selectivity index, ratio of GIC50 for mouse RAW264.7 cells to MIC for Mycobacterium tuberculosis H37Rv; type: toxicity; conditions: read-out: Selectivity Index
In short: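 Cytotoxicity was measured in mouse macrophage RAW264.7 cells by resazurin viability readout. GIC50 was interpolated at 50% viability versus untreated control. SI = GIC50 divided by the M. tuberculosis MIC from the agar spot assay.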

[4] = Binding affinity to 192 base-pair fragment HexB 5-TTATAA-3 (unknown origin) at 5 to 10 uM after 30 mins by DNaSeI footprinting assay
In short: (§1)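 Radiolabelled HexB fragment in 10 mM Tris–HCl pH 7.5 with 0.1 mM EDTA, mixed with ligand in 10 mM Tris–HCl pH 7.5 with 10 mM NaCl. Equilibrated 30 min at room temperature, then DNase I in 20 mM NaCl, 2 mM MgCl₂, 2 mM MnCl₂ for 1 min. Heated 100 °C 3 min, resolved on 8% denaturing polyacrylamide gels, phosphorimaged. GA purine markers and no-ligand control lanes included.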

[5] = Binding affinity to 192 base-pair fragment HexB 5-CAATTG-3 (unknown origin) at 5 to 10 uM after 30 mins by DNaSeI footprinting assay; in short: as §1
[6] = Binding affinity to 192 base-pair fragment HexB (unknown origin) at 5 to 10 uM after 30 mins by DNaSeI footprinting assay; in short: as §1
[7] = Binding affinity to 192 base-pair fragment HexB (unknown origin) at 1 to 10 uM after 30 mins by DNaSeI footprinting assay; in short: as §1
unidentified [8] = test: Binding affinity to 192 base-pair fragment HexB 5-TAATTA-3 (unknown origin) at 5 to 10 uM after 30 mins by DNaSeI footprinting assay; in short: as §1
unidentified [9] = test: Binding affinity to 192 base-pair fragment HexB 5-AATATT-3 (unknown origin) at 1 to 10 uM after 30 mins by DNaSeI footprinting assay; in short: as §1
unidentified [10] = test: Binding affinity to 192 base-pair fragment HexB 5-ACATAT-3 (unknown origin) at 1 to 10 uM after 30 mins by DNaSeI footprinting assay; in short: as §1
[11] = Binding affinity to 5'-ACVHA-3' (V= A or G or C; H= C or T or A) (unknown origin) at 2 uM after 45 mins by ethidium bromide assay
In short: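 Hairpin oligonucleotides from a 512-member five-bp library at 1 µM base pairs final with 4.4 µM ethidium bromide in 0.1 M Tris–HCl, 0.1 M NaCl, pH 8. Fluorescence read after 15 min at room temperature (ex 545, em 595 nm). Ligand added at 2 µM final (DMSO), read again after 45 min. Triplicates; % fluorescence reduction relative to no-drug and no-DNA controls.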

[12] = Binding affinity to 192 base-pair fragment HexB 5-ATTAAT-3 (unknown origin) at 1 to 10 uM after 30 mins by DNaSeI footprinting assay; in short: as §1

Compound | MIC [1] | GI50 [2] | selectivity ratio [3] | Activity [4] | Activity [5] | Activity [6] | Activity [7] | Activity (unidentified [8]) | Activity (unidentified [9]) | Activity (unidentified [10]) | Activity [11] | Activity [12]
CC(=O)Nc1ccc(-c2cc(C(=O)Nc3cc(C(=O)Nc4cc(C(=O)NCCCN(C)C)n(C)c4)n(C)c3)n(C)c2)cc1 | 125 µg/mL (≈ 213 µM) | 500 µg/mL (≈ 852 µM) | 4 | – | – | – | – | – | – | – | – | –
Cc1nc(-c2ccsc2)sc1C(=O)Nc1cc(C(=O)Nc2cc(C(=O)NCCCN(C)C)n(C)c2)n(C)c1 | 250 µg/mL (≈ 451 µM) | 62.5 µg/mL (≈ 113 µM) | 0.25 | – | – | – | – | – | – | – | – | –
CC(=O)Nc1cccc(-c2ccc(C(=O)Nc3cc(C(=O)Nc4cc(C(=O)NCCCN(C)C)n(C)c4)n(C)c3)o2)c1 | 125 µg/mL (≈ 218 µM) | 500 µg/mL (≈ 872 µM) | 4 | – | – | – | – | – | – | – | – | –
CC(=O)Nc1ccc(-c2csc(C(=O)Nc3cc(C(=O)Nc4cc(C(=O)NCCCN(C)C)n(C)c4)n(C)c3)c2)cc1 | 62.5 µg/mL (≈ 106 µM) | 62.5 µg/mL (≈ 106 µM) | 1 | – | – | – | – | – | – | – | – | –
CC(=O)Nc1ccc(-c2ccc(C(=O)Nc3cc(C(=O)Nc4cc(C(=O)NCCCN(C)C)n(C)c4)n(C)c3)o2)cc1 | 125 µg/mL (≈ 218 µM) | 250 µg/mL (≈ 436 µM) | 2 | – | – | – | – | – | – | – | – | –
CO[C@H]1/C=C/O[C@@]2(C)Oc3c(C)c(O)c4c(O)c(c(/C=N/N5CCN(C)CC5)c(O)c4c3C2=O)NC(=O)/C(C)=C\C=C\[C@H](C)[C@H](O)[C@@H](C)[C@@H](O)[C@@H](C)[C@H](OC(C)=O)[C@@H]1C [RIFAMPIN] | 0.05 µg/mL (≈ 0.0608 µM) | 700 µg/mL (≈ 851 µM) | 14000 | – | – | – | – | – | – | – | – | –
NNC(=O)c1ccncc1 [ISONIAZID] | 0.05 µg/mL (≈ 0.365 µM) | 3000 µg/mL (≈ 21900 µM) | 60000 | – | – | – | – | – | – | – | – | –
Cn1cc(NC(=O)c2cc(NC(=O)c3cc(NC=O)cn3C)cn2C)cc1C(=O)NCCC(=N)N [STALLIMYCIN] | 31.2 µg/mL (≈ 64.9 µM) | 62.5 µg/mL (≈ 130 µM) | 2 | Active | Active | Active | Active | Active | – | – | – | –
Cc1nc(-c2cnn(C)c2)sc1C(=O)Nc1cc(C(=O)Nc2cc(C(=O)NCCCN(C)C)n(C)c2)n(C)c1 | 31.2 µg/mL (≈ 56.6 µM) | 250 µg/mL (≈ 453 µM) | 8 | – | – | Active | Active | – | Active | Active | Active | Active
